# Test results published in ChEMBL document CHEMBL3779799, “Antifibrotic and anticancer action of 5-ene amino/iminothiazolidinones” (Eur J Med Chem, 2016).
# What was measured:
# [1] = Cytotoxicity against human SF295 cells assessed as cell growth at 10^-5 M after 48 hrs by sulforhodamine B assay relative to control; format: functional; details: SF-295, 48 h, read-out: Activity
# How it was run: (§1)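 NCI ~60 human tumor cell line one-dose screen covering nine cancer types. Cells were preincubated 24–48 h, then exposed to compound at 10^-5 M for 48 h. SRB protein staining was the endpoint, and growth percent was calculated versus untreated control cells.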
# [2] = Cytotoxicity against human SNB75 cells assessed as cell growth at 10^-5 M after 48 hrs by sulforhodamine B assay relative to control; format: functional; details: SNB-75, 48 h, read-out: Activity; how it was run: as §1
# [3] = tested on: MDA-MB-435; test: Cytotoxicity against human MDA-MB-435 cells assessed as cell growth at 10^-5 M after 48 hrs by sulforhodamine B assay relative to control; format: functional; details: MDA-MB-435, 48 h, read-out: Activity; how it was run: as §1
# [4] = tested on: HFL1; test: Antifibrotic activity in HFL1 cells assessed as inhibition of cell viability at >1 uM after 48 hrs by sulforhodamine B assay relative to control; format: functional; details: Homo sapiens, HFL1, 48 h
# How it was run: (§2)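 HFL-1 human fetal lung fibroblasts (DMEM, 10% FCS, passages 14–18) seeded at 8000 cells/well, attached overnight, then exposed to a range of concentrations for 48 h in triplicate. Cells were fixed with TCA and stained with 0.4% SRB, bound dye was solubilized in Tris, and OD was read at 570 nm relative to control.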
# [5] = Cytotoxicity against human NCI60 cells assessed as cell growth at 10^-5 M after 48 hrs by sulforhodamine B assay relative to control; format: functional; details: NCI60, 48 h, read-out: Activity; how it was run: as §1
# [6] = tested on: HFL1; test: Antifibrotic activity in HFL1 cells assessed as inhibition of cell viability after 48 hrs by sulforhodamine B assay; format: functional, cell-based; details: Homo sapiens, HFL1, 48 h; how it was run: as §2
# [7] = Antioxidant activity assessed as inhibition of superoxide anion generation measured for 3 mins by nitro blue tetrazolium assay; format: physicochemical
# How it was run: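 Cell-free superoxide generated by xanthine (1 mM) and xanthine oxidase (0.11 U/mL), with NBT (50 µM) as detector. Compounds in DMSO were tested up to 10 µM, with DMSO held at 0.1%. NBT reduction rate (dA560/dt) was read spectrophotometrically over 3 min from the linear part.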
# [8] = Cytotoxicity against human RPMI8226 cells assessed as cell growth at 10^-5 M after 48 hrs by sulforhodamine B assay relative to control; format: functional; details: RPMI-8226, 48 h, read-out: Activity; how it was run: as §1
# [9] = Cytotoxicity against human UO31 cells assessed as cell growth at 10^-5 M after 48 hrs by sulforhodamine B assay relative to control; format: functional; details: UO-31, 48 h, read-out: Activity; how it was run: as §1
# [10] = Cytotoxicity against human MOLT4 cells assessed as cell growth at 10^-5 M after 48 hrs by sulforhodamine B assay relative to control; format: functional; details: MOLT-4, 48 h, read-out: Activity; how it was run: as §1
# [11] = tested on: NCI-H522; test: Cytotoxicity against human NCI-H522 cells assessed as cell growth at 10^-5 M after 48 hrs by sulforhodamine B assay relative to control; format: functional; details: NCI-H522, 48 h, read-out: Activity; how it was run: as §1
IC50 [7] [µM],Emax ([7]; 0.05 h) [%],SMILES,growth at 10 µM [1] [%],growth at 10 µM [2] [%],growth at 10 µM [3] [%],Emax [4] [%],growth at 10 µM [5] [%],IC50 [6] [µM],growth at 10 µM [8] [%],growth at 10 µM [9] [%],growth at 10 µM [10] [%],growth at 10 µM [11] [%]
,,COc1ccc(-c2nnc(NC3=NC(=O)/C(=C/c4ccc(N(C)C)cc4)S3)o2)cc1,69.8,60.4,47.8,52.4,92.8,0.15,,,,
0.35,71.7,CN(C1=NC(=O)/C(=C2/C(=O)Nc3ccccc32)S1)c1ccc(O)cc1,,,,27.3,85.6,1.78,55.2,21.4,60.2,65.2
